Blank lines part the entries; values can stand above or below the molecule they belong to.
Tests used:
[1] = tested on: CCRF-CEM; test: Concentration required to inhibit against HIV strain IIIB in CEM cell; format: functional; conditions: Homo sapiens, read-out: ED50 (the source's name)
[2] = target: Human immunodeficiency virus type 1 protease (Human immunodeficiency virus 1, UniProt Q72874); test: Inhibitory activity against HIV-1 protease
[3] = The maximum plasma concentration (200 mg/kg) administered orally in human; format: ADME, organism-based; design: route oral; conditions: po
In short: (§1)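 Healthy human volunteers given single oral doses of 100–800 mg with food. Plasma PK parameters reported as mean ± SD of four subjects per dose. Tmax reported as median.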

[4] = The maximum plasma concentration (25 mg/kg) administered intravenously in rat; format: ADME, organism-based; design: dose 25 mg/kg, route intravenous; conditions: iv
In short: (§2)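 Male Sprague-Dawley rats (n = 3), beagle dogs (1M/1F), female cynomolgus monkeys and marmosets (1M/1F). Dosed 12.5–25 mg/kg iv or 25–50 mg/kg oral in 5% dextrose, or propylene glycol:water 50:50 for marmosets. Fasted groups fasted overnight. Venous blood sampled predose to 48 h. Plasma stored at -20 °C, extracted and assayed by HPLC-UV. Mean (SD) reported for rats.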

[5] = The maximum plasma concentration (25 mg/kg) administered orally in marmoset; format: ADME, organism-based; design: dose 25 mg/kg, route oral; conditions: callithrix, po; in short: as §2
[6] = The maximum plasma concentration (25 mg/kg) administered orally in monkey; format: ADME, organism-based; design: dose 25 mg/kg, route oral; conditions: simiiformes, po; in short: as §2
[7] = The maximum plasma concentration (30 mg/kg) administered orally in dog; format: ADME, organism-based, Canis lupus familiaris; design: dose 30 mg/kg, route oral; conditions: po; in short: as §2
[8] = The maximum plasma concentration (400 mg/kg) administered orally in human; format: ADME, organism-based; design: route oral; conditions: po; in short: as §1
[9] = The maximum plasma concentration (50 mg/kg) administered orally in fasted rat; format: ADME, organism-based; design: dose 50 mg/kg, route oral; conditions: po; in short: as §2
[10] = The maximum plasma concentration (50 mg/kg) administered orally in rat; format: ADME, organism-based; design: dose 50 mg/kg, route oral; conditions: po; in short: as §2
[11] = tested on: Homo sapiens; test: The maximum plasma concentration (800 mg/kg) administered orally in human; format: ADME, organism-based; design: route oral; conditions: in vivo, po; in short: as §1
[12] = The area under curve (100 mg/kg) administered orally in humans; format: ADME, organism-based; conditions: human, in vivo, po; in short: as §1
[13] = The area under curve (12.5 mg/kg) administered intravenously in marmoset; format: ADME, organism-based; conditions: callithrix, in vivo, iv; in short: as §2
[14] = The area under curve (12.5 mg/kg) administered intravenously in monkey; format: ADME, organism-based; conditions: simiiformes, in vivo, iv; in short: as §2
[15] = The area under curve (15 mg/kg) administered intravenously in dog; format: ADME, organism-based, Canis lupus familiaris; conditions: in vivo, iv; in short: as §2
[16] = The area under curve (25 mg/kg) administered intravenously in rat; format: ADME, organism-based; conditions: in vivo, iv; in short: as §2
[17] = The area under curve (25 mg/kg) administered orally in marmoset; format: ADME, organism-based; conditions: callithrix, in vivo, po; in short: as §2
[18] = The area under curve (25 mg/kg) administered orally in monkey; format: ADME, organism-based; conditions: simiiformes, in vivo, po; in short: as §2
[19] = The area under curve (30 mg/kg) administered orally in dog; format: ADME, organism-based, Canis lupus familiaris; conditions: in vivo, po; in short: as §2
[20] = The area under curve (400 mg/kg) administered orally in humans; format: ADME, organism-based; conditions: human, in vivo, po; in short: as §1
[21] = The area under curve (50 mg/kg) administered orally in fasted rat; format: ADME, organism-based; conditions: in vivo, po; in short: as §2
[22] = The maximum plasma concentration (100 mg/kg) administered orally in human; format: ADME, organism-based; design: route oral; conditions: po; in short: as §1
[23] = The maximum plasma concentration (12.5 mg/kg) administered intravenously in marmoset; format: ADME, organism-based; design: dose 12.5 mg/kg, route intravenous; conditions: callithrix, iv; in short: as §2
[24] = The maximum plasma concentration (12.5 mg/kg) administered intravenously in monkey; format: ADME, organism-based; design: dose 12.5 mg/kg, route intravenous; conditions: simiiformes, iv; in short: as §2
[25] = The maximum plasma concentration (15 mg/kg) administered intravenously in dog; format: ADME, organism-based, Canis lupus familiaris; design: dose 15 mg/kg, route intravenous; conditions: iv; in short: as §2
[26] = The area under curve (50 mg/kg) administered orally in rat; format: ADME, organism-based; conditions: in vivo, po; in short: as §2
[27] = tested on: Homo sapiens; test: The area under curve (800 mg/kg) administered orally in humans; format: ADME, organism-based; conditions: in vivo, po; in short: as §1
[28] = Oral bioavailability (25 mg/kg) in marmoset; format: ADME, organism-based; conditions: primates, in vivo; in short: as §2
[29] = Oral bioavailability (25 mg/kg) in monkey; format: ADME, organism-based; conditions: primates, in vivo; in short: as §2
[30] = Oral bioavailability (30 mg/kg) in dog; format: ADME, organism-based, Canis lupus familiaris; conditions: in vivo; in short: as §2
[31] = Oral bioavailability (50 mg/kg) in fasted rat; format: ADME, organism-based; conditions: in vivo; in short: as §2
[32] = Oral bioavailability (50 mg/kg) in rat; format: ADME, organism-based; conditions: in vivo; in short: as §2
[33] = Elimination rate constant of the compound(30 mg/kg) administered orally in dog; format: ADME, organism-based, Canis lupus familiaris; conditions: in vivo, po, read-out: T1/2 el (converted); in short: as §2
[34] = Elimination rate constant of the compound(400 mg/kg) administered orally in human; format: ADME, organism-based; conditions: in vivo, po, read-out: T1/2 el (converted); in short: as §1
[35] = Elimination rate constant of the compound(50 mg/kg) administered orally in fasted rat; format: ADME, organism-based; conditions: in vivo, po, read-out: T1/2 el (converted); in short: as §2
[36] = Elimination rate constant of the compound(800 mg/kg) administered orally in human; format: ADME, organism-based; conditions: in vivo, po; in short: as §1
[37] = Elimination rate constant of the compound(25 mg/kg) administered intravenously in rat; format: ADME, organism-based; conditions: in vivo, iv, read-out: T1/2 el (converted); in short: as §2
[38] = Elimination rate constant of the compound(25 mg/kg) administered orally in marmoset; format: ADME, organism-based; conditions: callithrix, in vivo, po, read-out: T1/2 el (converted); in short: as §2
[39] = Elimination rate constant of the compound(25 mg/kg) administered orally in monkey; format: ADME, organism-based; conditions: simiiformes, in vivo, po, read-out: T1/2 el (converted); in short: as §2
[40] = Elimination rate constant of the compound(12.5 mg/kg) administered intravenously in marmoset; format: ADME, organism-based; conditions: callithrix, in vivo, iv, read-out: T1/2 el (converted); in short: as §2
[41] = Elimination rate constant of the compound(12.5 mg/kg) administered intravenously in rmonkey; format: ADME, organism-based; conditions: simiiformes, in vivo, iv, read-out: T1/2 el (converted); in short: as §2
[42] = Elimination rate constant of the compound(15 mg/kg) administered intravenously in dog; format: ADME, organism-based, Canis lupus familiaris; conditions: in vivo, iv, read-out: T1/2 el (converted); in short: as §2
[43] = Elimination rate constant of the compound(200 mg/kg) administered orally in human; format: ADME, organism-based; conditions: in vivo, po, read-out: T1/2 el (converted); in short: as §1
[44] = The maximum time for retention (12.5 mg/kg) administered intravenously in monkey; format: ADME, organism-based; conditions: simiiformes, in vivo, iv; in short: as §2
[45] = The maximum time for retention (25 mg/kg) administered intravenously in rat; format: ADME, organism-based; conditions: in vivo, iv
In short: (§3)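 Plasma pharmacokinetics in male Sprague-Dawley rats (n = 3), beagle dogs (1 male, 1 female), female cynomolgus monkeys (2) and marmosets (1 male, 1 female). Single iv (12.5-25 mg/kg) or oral (25-50 mg/kg) dose. Vehicle was 5% dextrose for rat, dog and monkey, and propylene glycol:water (50:50) for marmoset. Venous blood was drawn predose and up to 48 h. Plasma was stored at -20 °C, extracted and assayed by HPLC-UV. Values are means.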

[46] = The maximum time for retention (25 mg/kg) administered orally in marmoset; format: ADME, organism-based; conditions: callithrix, in vivo, po; in short: as §3
[47] = The maximum time for retention (25 mg/kg) administered orally in monkey; format: ADME, organism-based; conditions: simiiformes, in vivo, po; in short: as §3
[48] = The maximum time for retention (30 mg/kg) administered orally in dog; format: ADME, organism-based, Canis lupus familiaris; conditions: in vivo, po; in short: as §3
[49] = The maximum time for retention (50 mg/kg) administered orally in fasted rat; format: ADME, organism-based; conditions: in vivo, po
In short: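 Male Sprague-Dawley rats (n = 3) were fasted overnight, then given a single oral dose (25-50 mg/kg range) in 5% dextrose. Jugular, femoral or cephalic blood was sampled predose and up to 48 h. Plasma was separated at once, held at -20 °C, extracted and quantified by HPLC with UV detection. Values are the mean of three rats.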

[50] = The maximum time for retention (50 mg/kg) administered orally in rat; format: ADME, organism-based; conditions: in vivo, po; in short: as §3
[51] = The maximum time for retention (12.5 mg/kg) administered intravenously in marmoset; format: ADME, organism-based; conditions: callithrix, in vivo, iv; in short: as §2
[52] = The maximum time for retention (15 mg/kg) administered intravenously in dog; format: ADME, organism-based, Canis lupus familiaris; conditions: in vivo, iv; in short: as §2
[53] = The maximum time for retention (100 mg) administered orally in human; conditions: in vivo, po
[54] = The maximum time for retention (200 mg) administered orally in human; conditions: in vivo, po
[55] = The maximum time for retention (400 mg) administered orally in human; conditions: in vivo, po
[56] = tested on: Homo sapiens; test: The maximum time for retention (800 mg) administered orally in human; conditions: in vivo, po
[57] = Elimination rate constant of the compound(100 mg) administered orally in human; conditions: in vivo, po, read-out: T1/2 el (converted)

SMILES: Cc1c(O)cccc1C(=O)N[C@@H](CSc1ccc2ccccc2c1)[C@H](O)CN1C[C@H]2CCCC[C@H]2C[C@H]1C(=O)NC(C)(C)C
EC50 [1]: 100 nM | Ki [2]: 98 nM

Cmax [3]: 439 ng/mL | Cmax [4]: 12700 ng/mL | Cmax [5]: 840 ng/mL | Cmax [6]: 1590 ng/mL | Cmax [7]: 1220 ng/mL | Cmax [8]: 1580 ng/mL | Cmax [9]: 1470 ng/mL | Cmax [10]: 1340 ng/mL | Cmax [11]: 3163 ng/mL | AUC [12]: 1250 ng·h/mL | AUC [13]: 6630 ng·h/mL | AUC [14]: 10400 ng·h/mL | AUC [15]: 11200 ng·h/mL | AUC [16]: 7010 ng·h/mL | AUC [17]: 2890 ng·h/mL | AUC [18]: 6290 ng·h/mL | AUC [19]: 13300 ng·h/mL | AUC [20]: 7560 ng·h/mL | AUC [21]: 4040 ng·h/mL | Cmax [22]: 313 ng/mL | Cmax [23]: 5670 ng/mL | Cmax [24]: 7990 ng/mL | Cmax [25]: 11900 ng/mL | AUC [26]: 6090 ng·h/mL | AUC [27]: 22200 ng·h/mL | bioavailability [28]: 10% | bioavailability [29]: 9% | bioavailability [30]: 35% | bioavailability [31]: 29% | bioavailability [32]: 43% | half-life [33]: 7.72 h | half-life [34]: 2.28 h | half-life [35]: 1.07 h | T1/2 el [36]: 3.37 h | half-life [37]: 1.26 h | half-life [38]: 2.04 h | half-life [39]: 3 h | half-life [40]: 1.23 h | half-life [41]: 1.47 h | half-life [42]: 1.18 h | half-life [43]: 2.21 h | Tmax [44]: 4.8 min | Tmax [45]: 3.6 min | Tmax [46]: 1 h | Tmax [47]: 3 h | Tmax [48]: 3 h | Tmax [49]: 1.39 h | Tmax [50]: 2.82 h | Tmax [51]: 4.8 min | EC50 [1]: 14 nM | Tmax [52]: 4.8 min | Tmax [53]: 3 h | Tmax [54]: 3 h | Tmax [55]: 4 h | T max [56]: 3.5 h | half-life [57]: 1.72 h
SMILES: CS(=O)(=O)O.Cc1c(O)cccc1C(=O)N[C@@H](CSc1ccccc1)[C@H](O)CN1C[C@H]2CCCC[C@H]2C[C@H]1C(=O)NC(C)(C)C [NELFINAVIR MESYLATE]

From ChEMBL document CHEMBL1130253 (J Med Chem, 1997)
